{"source": "PubChem BioAssay AID624121", "about": "(Johns Hopkins Ion Channel Center, 2012)", "target": "Potassium channel subfamily K member 9 (Homo sapiens) (UniProt Q9NPC2)", "sequence (Q9NPC2 whole entry, looked up)": "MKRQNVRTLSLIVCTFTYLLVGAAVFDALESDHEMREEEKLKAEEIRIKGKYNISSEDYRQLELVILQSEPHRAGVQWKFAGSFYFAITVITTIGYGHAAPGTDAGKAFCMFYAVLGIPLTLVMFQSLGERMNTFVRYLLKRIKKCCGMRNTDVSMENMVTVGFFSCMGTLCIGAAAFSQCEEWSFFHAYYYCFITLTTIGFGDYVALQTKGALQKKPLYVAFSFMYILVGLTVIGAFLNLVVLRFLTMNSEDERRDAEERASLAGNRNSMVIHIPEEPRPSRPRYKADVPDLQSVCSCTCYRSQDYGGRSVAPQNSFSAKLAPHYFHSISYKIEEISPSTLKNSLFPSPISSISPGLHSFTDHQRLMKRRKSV", "experiment": "KCNK9 current inhibition, whole-cell recording, SAR follow-up, manual electrophysiology (AID 624121)", "settings": "HEK293 KCNK9 stable, whole-cell patch clamp current; at 1 µM; stronger effect = higher value", "in_short": "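Test system – inducible KCNK9-expressing HEK293 cell line · Buffer or medium – NaCl bath with 5 mM KCl, KCl pipette, pH 7.3 · Times – induction 16–24 h pre-recording, 30 s ramp interval · Measured by – whole-cell patch clamp current at -20 mV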", "data": [{"molecule": "C[C@@H]([C@@H]1CC2CC[C@H]1C2)n1c(-c2ccco2)n[nH]c1=S", "values": [{"measurement": "inhibition", "result": 55.2, "unit": "%"}]}]}
